One compound from ChEMBL document CHEMBL3124742, “Synthesis and biological evaluation of new carbohydrate-substituted indenoisoquinoline topoisomerase I inhibitors and improved syntheses of the experimental anticancer agents indotecan (LMP400) and indimitecan (LMP776)” (J Med Chem, 2014) can be followed below.

Molecules are shown by their SMILES. Calls of active or inactive are those of the source. No cut-off for these calls is given here. Bounds are passed on as bounds.

One experiment deals with DU-145. The experiment in a line: Growth inhibition of human DU145 cells. The format is functional. The method in brief: (§1)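 NCI-60 five-dose testing, 10^-8 to 10^-4 M, given only to compounds with significant growth inhibition in the 10 μM one-dose screen. Five-dose assay may be repeated.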
The test system of another experiment is HOP-62. Briefly: Growth inhibition of human HOP62 cells. Type of experiment: functional. The method in brief: as §1
Experiment [1] can be described thus: Growth inhibition of human SF539 cells. Type of experiment: functional. The settings on record: SF-539. The method in brief: as §1
In a further experiment the test system is OVCAR-3. The experiment in a line: Growth inhibition of human OVCAR3 cells. Type of experiment: functional. The essentials:
as §1

In experiment [2] the target is Tyrosyl-DNA phosphodiesterase 1 (Homo sapiens, UniProt Q9NUW8). Briefly: Inhibition of recombinant TDP1 (unknown origin) using N14Y as substrate after 15 mins by PAGE analysis. The essentials: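 Substrate is a 5'-[32P]-labelled single-stranded oligonucleotide with a 3'-phosphotyrosine (N14Y). It is incubated with 5 pM recombinant TDP1 ± test compound for 15 min at room temperature. Read-out is a gel.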

A further experiment concerns MCF7. The experiment in a line: Growth inhibition of human MCF7 cells. The format is functional. The method in brief: as §1
Experiment [3] deals with T1, DNA topoisomerase 1 (Homo sapiens) (UniProt P11387).
T1 sequence (whole entry): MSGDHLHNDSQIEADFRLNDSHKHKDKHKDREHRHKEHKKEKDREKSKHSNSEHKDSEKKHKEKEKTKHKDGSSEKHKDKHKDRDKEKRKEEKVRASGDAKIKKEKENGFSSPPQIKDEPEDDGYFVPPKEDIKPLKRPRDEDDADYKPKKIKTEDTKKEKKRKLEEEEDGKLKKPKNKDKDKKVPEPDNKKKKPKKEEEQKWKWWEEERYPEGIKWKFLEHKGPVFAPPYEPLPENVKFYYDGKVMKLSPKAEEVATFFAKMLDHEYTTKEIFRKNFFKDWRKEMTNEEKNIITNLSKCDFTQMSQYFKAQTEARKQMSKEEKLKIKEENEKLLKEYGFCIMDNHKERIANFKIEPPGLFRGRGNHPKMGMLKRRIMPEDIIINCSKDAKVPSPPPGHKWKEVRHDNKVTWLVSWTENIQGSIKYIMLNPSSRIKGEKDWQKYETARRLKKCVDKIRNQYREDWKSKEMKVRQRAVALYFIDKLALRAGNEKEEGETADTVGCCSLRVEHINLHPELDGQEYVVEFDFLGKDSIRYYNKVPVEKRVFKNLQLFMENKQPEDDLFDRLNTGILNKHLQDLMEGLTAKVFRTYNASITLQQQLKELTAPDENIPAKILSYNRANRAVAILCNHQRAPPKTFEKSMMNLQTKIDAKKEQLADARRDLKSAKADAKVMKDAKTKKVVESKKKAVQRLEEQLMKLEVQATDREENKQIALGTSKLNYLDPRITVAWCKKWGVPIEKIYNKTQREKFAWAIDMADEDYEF
The experiment in a line: Inhibition of recombinant topoisomerase-1 (unknown origin) assessed as inhibition of 3'-[32P]-labeled DNA cleavage at 0.1 to 100 uM after 20 mins by PAGE analysis relative to control.

The test system of another experiment is SN12C. Briefly: Growth inhibition of human SN12C cells. The format is functional. The essentials:
as §1

The nature of experiment [4]: Cytotoxicity against human NCI60 cells assessed as cell growth at 10 uM relative to vehicle-treated control. Type of experiment: functional. The settings on record: read-out: Activity. The method in brief: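 NCI-60 one-dose screen: roughly 60 human cancer cell lines exposed to 10^-5 M (10 μM) compound. Value is growth percent of treated cells relative to vehicle-treated control, averaged across the panel.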

The subject of a further experiment is HCT-116. The experiment in a line: Growth inhibition of human HCT116 cells. The format is functional. The essentials: as §1
The subject of another experiment is UACC-62. The experiment in a line: Growth inhibition of human UACC62 cells. The format is functional. The method in brief:
as §1

Tyrosyl-DNA phosphodiesterase 1, sequence (Q9NUW8 whole entry): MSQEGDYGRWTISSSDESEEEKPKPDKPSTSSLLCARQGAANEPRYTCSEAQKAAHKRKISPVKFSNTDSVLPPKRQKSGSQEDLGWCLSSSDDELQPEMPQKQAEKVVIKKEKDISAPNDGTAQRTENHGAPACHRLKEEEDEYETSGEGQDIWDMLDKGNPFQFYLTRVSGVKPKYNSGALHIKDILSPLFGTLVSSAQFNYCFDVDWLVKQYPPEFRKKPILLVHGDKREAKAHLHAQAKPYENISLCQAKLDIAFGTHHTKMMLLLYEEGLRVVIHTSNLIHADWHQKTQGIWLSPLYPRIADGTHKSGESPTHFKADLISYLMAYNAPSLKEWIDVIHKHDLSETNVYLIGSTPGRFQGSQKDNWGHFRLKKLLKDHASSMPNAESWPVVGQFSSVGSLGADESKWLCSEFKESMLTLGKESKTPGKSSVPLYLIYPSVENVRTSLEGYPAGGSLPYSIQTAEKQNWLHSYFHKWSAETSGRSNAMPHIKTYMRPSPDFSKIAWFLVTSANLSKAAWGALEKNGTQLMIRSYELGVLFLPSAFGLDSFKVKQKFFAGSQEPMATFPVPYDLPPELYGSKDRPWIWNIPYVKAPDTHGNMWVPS

In the case of `COc1cc2c3c(n(C[C@@H](O)[C@@H](O)[C@H](O)CO)c(=O)c2cc1OC)-c1cc2c(cc1C3=O)OCO2`, the 50% growth inhibitory concentration (GI50) (as a rule, the concentration giving 50% growth inhibition) in the experiment with DU-145 worked out at 2510 nM; in the experiment with HOP-62, 676 nM; in [1], 214 nM; in the experiment with OVCAR-3, 794 nM; in the experiment with MCF7 it was 79 nM; in the experiment with SN12C, 457 nM. Further, the GI50 came to 891 nM in the experiment on HCT-116 and 195 nM in the experiment with UACC-62. Further, the IC50 (as a rule, the concentration needed to halve the response being measured) in [2] is greater than 111000 nM. Further, in [3], the inhibition result was “Active”. Moreover, in experiment [4], the growth at 10 µM was 34.7%.
